# Experimental data as given in ChEMBL document CHEMBL2380298, “Synthesis and antimicrobial activity of novel amphiphilic aromatic amino alcohols” (2013).
# Experiments:
# Format in all cases: functional
# [1] = tested on: Staphylococcus epidermidis; assay: Antimicrobial activity against Staphylococcus epidermidis ATCC 12228 by broth dilution method; conditions: for MIC: Staphylococcus epidermidis, ATCC 12228
# [2] = tested on: Staphylococcus aureus; assay: Antimicrobial activity against Staphylococcus aureus ATCC 29213 by broth dilution method; conditions: for MIC: Staphylococcus aureus, ATCC 29213
# [3] = tested on: Staphylococcus aureus; assay: Bactericidal activity against methicillin-resistant Staphylococcus aureus clinical isolate 264 after 24 hrs; conditions: isolate 264, 24 h
# In short: (§1)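 Bactericidal concentration: 0.1 ml from wells at the MIC dilution and the dilutions on either side was streaked onto tryptic soy agar and incubated 24 h. It was taken as the lowest drug concentration giving no growth (100% killing).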
# [4] = tested on: Staphylococcus aureus; assay: Bactericidal activity against methicillin-resistant Staphylococcus aureus clinical isolate 260 after 24 hrs; conditions: isolate 260, 24 h; in short: as §1
# [5] = tested on: Staphylococcus aureus; assay: Bactericidal activity against methicillin-resistant Staphylococcus aureus clinical isolate 259 after 24 hrs; conditions: isolate 259, 24 h; in short: as §1
# [6] = tested on: Staphylococcus aureus; assay: Bactericidal activity against methicillin-resistant Staphylococcus aureus clinical isolate 257 after 24 hrs; conditions: isolate 257, 24 h; in short: as §1
# [7] = tested on: Staphylococcus aureus; assay: Bactericidal activity against methicillin-resistant Staphylococcus aureus clinical isolate 255 after 24 hrs; conditions: isolate 255, 24 h; in short: as §1
# [8] = tested on: Staphylococcus aureus; assay: Bactericidal activity against methicillin-resistant Staphylococcus aureus clinical isolate 238 after 24 hrs; conditions: isolate 238, 24 h; in short: as §1
# [9] = tested on: Staphylococcus aureus; assay: Bactericidal activity against methicillin-resistant Staphylococcus aureus clinical isolate 237 after 24 hrs; conditions: isolate 237, 24 h; in short: as §1
# [10] = tested on: Staphylococcus aureus; assay: Bactericidal activity against methicillin-resistant Staphylococcus aureus clinical isolate 236 after 24 hrs; conditions: isolate 236, 24 h; in short: as §1
# [11] = tested on: Staphylococcus aureus; assay: Bactericidal activity against methicillin-resistant Staphylococcus aureus clinical isolate 235 after 24 hrs; conditions: isolate 235, 24 h; in short: as §1
# [12] = tested on: Staphylococcus aureus; assay: Bactericidal activity against methicillin-resistant Staphylococcus aureus clinical isolate 232 after 24 hrs; conditions: isolate 232, 24 h; in short: as §1
# [13] = tested on: Staphylococcus aureus; assay: Bactericidal activity against methicillin-resistant Staphylococcus aureus clinical isolate 231 after 24 hrs; conditions: isolate 231, 24 h; in short: as §1
# [14] = tested on: Staphylococcus aureus; assay: Bactericidal activity against methicillin-resistant Staphylococcus aureus clinical isolate 225 after 24 hrs; conditions: isolate 225, 24 h; in short: as §1
# [15] = tested on: Staphylococcus aureus; assay: Bactericidal activity against methicillin-resistant Staphylococcus aureus clinical isolate 218 after 24 hrs; conditions: isolate 218, 24 h; in short: as §1
# [16] = tested on: Staphylococcus aureus; assay: Bactericidal activity against methicillin-resistant Staphylococcus aureus clinical isolate 212 after 24 hrs; conditions: isolate 212, 24 h; in short: as §1
# [17] = tested on: Escherichia coli; assay: Bactericidal activity against Escherichia coli ATCC 11229 after 24 hrs; conditions: ATCC 11229, 24 h
# In short: (§2)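 MBC: after MIC determination, 0.1 ml from the MIC well and from two dilutions either side streaked on tryptic soy agar, incubated 24 h; MBC taken as lowest concentration giving no growth (100% kill).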
# [18] = tested on: Staphylococcus epidermidis; assay: Bactericidal activity against Staphylococcus epidermidis ATCC 12228 after 24 hrs; conditions: ATCC 12228, 24 h; in short: as §2
# [19] = tested on: Staphylococcus aureus; assay: Bactericidal activity against Staphylococcus aureus ATCC 29213 after 24 hrs; conditions: ATCC 29213, 24 h; in short: as §1
# [20] = tested on: Candida parapsilosis; assay: Antimicrobial activity against Candida parapsilosis ATCC 90030 by broth dilution method; conditions: Lodderomyces parapsilosis
# [21] = tested on: Nakaseomyces glabratus; assay: Antimicrobial activity against Candida glabrata ATCC 18804 by broth dilution method
# [22] = tested on: Candida albicans; assay: Antimicrobial activity against Candida albicans ATCC 22019 by broth dilution method
# [23] = tested on: Candida tropicalis; assay: Antimicrobial activity against Candida tropicalis ATCC 750 by broth dilution method
# [24] = tested on: Staphylococcus aureus; assay: Antimicrobial activity against methicillin-resistant Staphylococcus aureus clinical isolate by broth dilution method; conditions: for MIC50 / MIC90: Staphylococcus aureus
# [25] = tested on: Staphylococcus aureus; assay: Antimicrobial activity against methicillin-resistant Staphylococcus aureus clinical isolate 264 by broth dilution method
# [26] = tested on: Staphylococcus aureus; assay: Antimicrobial activity against methicillin-resistant Staphylococcus aureus clinical isolate 260 by broth dilution method
# [27] = tested on: Staphylococcus aureus; assay: Antimicrobial activity against methicillin-resistant Staphylococcus aureus clinical isolate 257 by broth dilution method
# [28] = tested on: Staphylococcus aureus; assay: Antimicrobial activity against methicillin-resistant Staphylococcus aureus clinical isolate 259 by broth dilution method
# [29] = tested on: Staphylococcus aureus; assay: Antimicrobial activity against methicillin-resistant Staphylococcus aureus clinical isolate 238 by broth dilution method
# [30] = tested on: Staphylococcus aureus; assay: Antimicrobial activity against methicillin-resistant Staphylococcus aureus clinical isolate 255 by broth dilution method
# [31] = tested on: Staphylococcus aureus; assay: Antimicrobial activity against methicillin-resistant Staphylococcus aureus clinical isolate 237 by broth dilution method
# [32] = tested on: Staphylococcus aureus; assay: Antimicrobial activity against methicillin-resistant Staphylococcus aureus clinical isolate 236 by broth dilution method
# [33] = tested on: Staphylococcus aureus; assay: Antimicrobial activity against methicillin-resistant Staphylococcus aureus clinical isolate 235 by broth dilution method
# [34] = tested on: Staphylococcus aureus; assay: Antimicrobial activity against methicillin-resistant Staphylococcus aureus clinical isolate 232 by broth dilution method
# [35] = tested on: Staphylococcus aureus; assay: Antimicrobial activity against methicillin-resistant Staphylococcus aureus clinical isolate 227 by broth dilution method
# [36] = tested on: Staphylococcus aureus; assay: Antimicrobial activity against methicillin-resistant Staphylococcus aureus clinical isolate 231 by broth dilution method
# [37] = tested on: Staphylococcus aureus; assay: Antimicrobial activity against methicillin-resistant Staphylococcus aureus clinical isolate 225 by broth dilution method
# [38] = tested on: Staphylococcus aureus; assay: Antimicrobial activity against methicillin-resistant Staphylococcus aureus clinical isolate 215 by broth dilution method
# [39] = tested on: Staphylococcus aureus; assay: Antimicrobial activity against methicillin-resistant Staphylococcus aureus clinical isolate 218 by broth dilution method
# [40] = tested on: Staphylococcus aureus; assay: Antimicrobial activity against methicillin-resistant Staphylococcus aureus clinical isolate 212 by broth dilution method
# [41] = tested on: Staphylococcus aureus; assay: Antimicrobial activity against methicillin-resistant Staphylococcus aureus clinical isolate 207 by broth dilution method
# [42] = tested on: Staphylococcus aureus; assay: Antimicrobial activity against methicillin-resistant Staphylococcus aureus clinical isolate 205 by broth dilution method
# [43] = tested on: Staphylococcus aureus; assay: Antimicrobial activity against methicillin-resistant Staphylococcus aureus clinical isolate 195 by broth dilution method
# [44] = tested on: Staphylococcus aureus; assay: Antimicrobial activity against methicillin-resistant Staphylococcus aureus clinical isolate 178 by broth dilution method
# [45] = tested on: Staphylococcus aureus; assay: Antimicrobial activity against methicillin-resistant Staphylococcus aureus clinical isolate 176 by broth dilution method
# [46] = tested on: Pseudomonas aeruginosa; assay: Antimicrobial activity against Pseudomonas aeruginosa ATCC 27853 by broth dilution method
# [47] = tested on: Escherichia coli; assay: Antimicrobial activity against Escherichia coli ATCC 11229 by broth dilution method; conditions: for MIC: Escherichia coli, ATCC 11229
# [48] = tested on: Staphylococcus aureus; assay: Bactericidal activity against methicillin-resistant Staphylococcus aureus clinical isolate 227 after 24 hrs; conditions: isolate 227, 24 h; in short: as §1
# [49] = tested on: Staphylococcus aureus; assay: Bactericidal activity against methicillin-resistant Staphylococcus aureus clinical isolate 215 after 24 hrs; conditions: isolate 215, 24 h; in short: as §1
# [50] = tested on: Staphylococcus aureus; assay: Bactericidal activity against methicillin-resistant Staphylococcus aureus clinical isolate 207 after 24 hrs; conditions: isolate 207, 24 h; in short: as §1
# [51] = tested on: Staphylococcus aureus; assay: Bactericidal activity against methicillin-resistant Staphylococcus aureus clinical isolate 195 after 24 hrs; conditions: isolate 195, 24 h; in short: as §1
# [52] = tested on: Staphylococcus aureus; assay: Bactericidal activity against methicillin-resistant Staphylococcus aureus clinical isolate 178 after 24 hrs; conditions: isolate 178, 24 h; in short: as §1
# [53] = tested on: Staphylococcus aureus; assay: Bactericidal activity against methicillin-resistant Staphylococcus aureus clinical isolate 176 after 24 hrs; conditions: isolate 176, 24 h; in short: as §1
smiles,measurement,setting,value
CCCCCCCCOc1ccc(CNC(CO)(CO)CO)cc1.Cl,-logMIC,[1],4.37
same,MIC,[1],16 µg/mL
same,-logMIC,[2],3.67
same,MIC,[2],8 µg/mL
same,MBC,[3],64 µg/mL
same,MBC,[4],32 µg/mL
same,MBC,[5],8 µg/mL
same,MBC,[6],8 µg/mL
same,MBC,[7],8 µg/mL
same,MBC,[8],16 µg/mL
same,MBC,[9],16 µg/mL
same,MBC,[10],32 µg/mL
same,MBC,[11],32 µg/mL
same,MBC,[12],16 µg/mL
same,MBC,[13],16 µg/mL
same,MBC,[14],512 µg/mL
same,MBC,[15],128 µg/mL
same,MBC,[16],128 µg/mL
same,MBC,[17],32 µg/mL
same,MBC,[18],128 µg/mL
same,MBC,[19],32 µg/mL
same,MIC,[20],32 µg/mL
same,MIC,[21],8 µg/mL
same,MIC,[22],4 µg/mL
same,MIC,[23],32 µg/mL
same,-logMIC,[24],4.287
same,MIC50,[24],16 µg/mL
same,MIC90,[24],64 µg/mL
same,MIC,[25],8 µg/mL
same,MIC,[26],16 µg/mL
same,MIC,[27],8 µg/mL
same,MIC,[28],8 µg/mL
same,MIC,[29],16 µg/mL
same,MIC,[30],8 µg/mL
same,MIC,[31],16 µg/mL
same,MIC,[32],16 µg/mL
same,MIC,[33],16 µg/mL
same,MIC,[34],16 µg/mL
same,MIC,[35],32 µg/mL
same,MIC,[36],16 µg/mL
same,MIC,[37],128 µg/mL
same,MIC,[38],16 µg/mL
same,MIC,[39],16 µg/mL
same,MIC,[40],32 µg/mL
same,MIC,[41],64 µg/mL
same,MIC,[42],16 µg/mL
same,MIC,[43],32 µg/mL
same,MIC,[44],128 µg/mL
same,MIC,[45],32 µg/mL
same,MIC,[46],> 256 µg/mL
same,-logMIC,[47],4.06
same,MIC,[47],32 µg/mL
CCCCCCCCCOc1ccc(CNC(CO)(CO)CO)cc1.Cl,-logMIC,[1],4.68
same,MIC,[1],8 µg/mL
same,MIC,[2],8 µg/mL
same,MBC,[3],32 µg/mL
same,MBC,[4],32 µg/mL
same,MBC,[5],32 µg/mL
same,MBC,[6],64 µg/mL
same,MBC,[7],32 µg/mL
same,MBC,[8],32 µg/mL
same,MBC,[9],32 µg/mL
same,MBC,[10],16 µg/mL
same,MBC,[11],32 µg/mL
same,MBC,[12],32 µg/mL
same,MBC,[13],32 µg/mL
same,MBC,[48],64 µg/mL
same,MBC,[14],16 µg/mL
same,MBC,[49],32 µg/mL
same,MBC,[16],64 µg/mL
same,MBC,[50],64 µg/mL
same,MBC,[51],32 µg/mL
same,MBC,[52],32 µg/mL
same,MBC,[53],32 µg/mL
same,MBC,[17],32 µg/mL
same,MBC,[18],16 µg/mL
same,MBC,[19],16 µg/mL
same,MIC,[20],32 µg/mL
same,MIC,[21],4 µg/mL
same,MIC,[22],4 µg/mL
same,MIC,[23],64 µg/mL
same,-logMIC,[24],4.529
same,MIC50,[24],8 µg/mL
same,MIC90,[24],16 µg/mL
same,MIC,[25],8 µg/mL
same,MIC,[26],16 µg/mL
same,MIC,[27],8 µg/mL
same,MIC,[28],8 µg/mL
same,MIC,[29],32 µg/mL
same,MIC,[30],16 µg/mL
same,MIC,[31],16 µg/mL
same,MIC,[32],8 µg/mL
same,MIC,[33],8 µg/mL
same,MIC,[34],16 µg/mL
same,MIC,[35],16 µg/mL
same,MIC,[36],8 µg/mL
same,MIC,[37],8 µg/mL
same,MIC,[38],16 µg/mL
same,MIC,[39],8 µg/mL
same,MIC,[40],32 µg/mL
same,MIC,[41],16 µg/mL
same,MIC,[42],8 µg/mL
same,MIC,[43],8 µg/mL
same,MIC,[44],16 µg/mL
same,MIC,[45],8 µg/mL
same,MIC,[46],> 256 µg/mL
same,-logMIC,[47],4.38
same,MIC,[47],16 µg/mL
